Calls of active or inactive are those of the source. The rule behind the calls is not given here.
Key:
[1] = target: T1, Liver X receptor (Homo sapiens) (UniProt Q13133+P55055); test: Modulation of LXR in human myotubes assessed as increase of D-[14C(U)]deoxy-D-glucose uptake at 1 uM after 4 days by scintillation counting; type: protein assay
In short: (§1)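 Primary myotubes, 7 days differentiated, treated 4 days with compounds in 0.1% DMSO. Then given D-[14C(U)]deoxy-D-glucose (100 mM as printed) for 4 h. Washed twice with ice-cold PBS, lysed in 0.1 M NaOH and counted by liquid scintillation. Uptake normalized to protein; mean ± SEM of separate experiments, at least 3 parallels each.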

[2] = target: T1, Liver X receptor (Homo sapiens); test: Modulation of LXR in human myotubes assessed as increase of D-[14C(U)]deoxy-D-glucose uptake after 4 days by scintillation counting; type: protein assay; in short: as §1
[3] = target: T1, Liver X receptor (Homo sapiens); test: Modulation of LXR in human myotubes assessed as increase of T0901317-induced lipogenesis using [1-14C]acetate at 1 uM after 4 days by scintillation counting; type: protein assay
In short: (§2)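 Primary myotubes from satellite cells of 6 healthy donors, used after 7 days of differentiation. Treated 4 days with compounds ± T0901317 in 0.1% DMSO, then labelled 24 h with [1-14C]acetate (100 mM as printed). Lysed in NaOH; total lipids isolated by hydrophobic filtration and scintillation-counted. Normalized to protein; fold vs control, mean ± SEM, n = 3–6; dose–response n = 6.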

[4] = target: T1, Liver X receptor (Homo sapiens); test: Modulation of LXR in human myotubes assessed as reduction of lipogenesis using [1-14C]acetate after 4 days by scintillation counting; type: protein assay; in short: as §2
[5] = target: T1, Liver X receptor (Homo sapiens); test: Modulation of LXR in human HepG2 cells assessed as decrease of T0901317-induced SCD1 mRNA expression at 10 uM after 4 days by qPCR analysis; type: cell-based
[6] = target: T1, Liver X receptor (Homo sapiens); test: Modulation of LXR in human myotubes assessed as decrease of T0901317-induced SCD1 mRNA expression at 10 uM after 4 days by qPCR analysis
In short: (§3)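 Cells given 1 mM T0901317 (so in the source) together with […] test compound; DMSO 0.1% vehicle. Myotubes treated 4 days, HepG2 24 h. Total RNA reverse-transcribed with hexamer primers, then SYBR Green qPCR. Expression normalized to 36B4 and given as fold change vs DMSO control, mean ± SEM, n = 3–11 separate experiments, at least 3 parallels each.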

[7] = target: T1, Liver X receptor (Homo sapiens); test: Modulation of LXR in human HepG2 cells assessed as reduction of lipogenesis using [1-14C]acetate at 1 uM after 24 h by scintillation counting
[8] = target: T1, Liver X receptor (Homo sapiens); test: Modulation of LXR in human HepG2 cells assessed as decrease of T0901317-induced ABCA1 mRNA expression at 10 uM after 4 days by qPCR analysis; type: cell-based
[9] = target: T1, Liver X receptor (Homo sapiens); test: Modulation of LXR in human HepG2 cells assessed as decrease of T0901317-induced FAS mRNA expression at 10 uM after 4 days by qPCR analysis; type: cell-based
[10] = target: T1, Liver X receptor (Homo sapiens); test: Modulation of LXR in human myotubes assessed as decrease of T0901317-induced ABCA1 mRNA expression at 10 uM after 4 days by qPCR analysis; in short: as §3
[11] = target: T1, Liver X receptor (Homo sapiens); test: Modulation of LXR in human myotubes assessed as decrease of T0901317-induced FAS mRNA expression at 10 uM after 4 days by qPCR analysis; in short: as §3
[12] = target: T1, Liver X receptor (Homo sapiens); test: Modulation of LXR in human myotubes assessed as increase of ABCA1 mRNA expression at 10 uM after 4 days by qPCR analysis
In short: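 Primary human myotubes (satellite cells from abdominal muscle of 6 healthy donors, differentiated 7 days at 5.5 mM glucose, 25 pM insulin) treated with compound or 0.1% DMSO for 4 days. Total RNA reverse-transcribed with hexamer primers; SYBR Green qPCR. ABCA1 normalised to 36B4 and reported as fold change versus DMSO, mean ± SEM, n = 3–11.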

[13] = target: T1, Liver X receptor (Homo sapiens); test: Modulation of LXR in human myotubes assessed as increase of ABCA1 mRNA expression at 10 uM after 4 days by qPCR analysis
[14] = target: T1, Liver X receptor (Homo sapiens); test: Modulation of LXR in human HepG2 cells assessed as reduction of T0901317-induced lipogenesis using [1-14C]acetate at 1 uM after 24 h by scintillation counting
[15] = target: T1, Liver X receptor (Homo sapiens); test: Modulation of LXR in human myotubes assessed as reduction of T0901317-induced lipogenesis using [1-14C]acetate at 10 uM after 4 days by scintillation counting
[16] = target: T1, Liver X receptor (Homo sapiens); test: Modulation of LXR in human myotubes assessed as increase of D-[14C(U)]deoxy-D-glucose uptake at 1 to 50 uM after 4 days by scintillation counting; type: protein assay; in short: as §1
[17] = target: T1, Liver X receptor (Homo sapiens); test: Modulation of LXR in human myotubes assessed as increase of D-[14C(U)]deoxy-D-glucose uptake at 50 uM after 4 days by scintillation counting; type: protein assay; in short: as §1
[18] = target: T1, Liver X receptor (Homo sapiens); test: Modulation of LXR in human HepG2 cells assessed as reduction of T0901317-induced lipogenesis using [1-14C]acetate at 1 uM after 4 days by scintillation counting; type: cell-based

CC(C)CC[C@H](O)[C@@H](C)COCc1ccc(S(=O)(=O)N(COCC[Si](C)(C)C)COCC[Si](C)(C)C)cc1
Activity [1]: Active | Activity [2]: Dose-dependent effect | Activity [3]: Active | Activity [4]: Dose-dependent effect | Activity [5]: Active | Activity [6]: Active | Activity [7]: Active

CC(C)CC[C@H](O)[C@@H](C)COCc1ccc(S(=O)(=O)N(C)C2CCCCC2)cc1
Activity [1]: Active | Activity [2]: Dose-dependent effect | Activity [3]: Active | Activity [8]: Active | Activity [9]: inactive | Activity [5]: inactive | Activity [10]: Active | Activity [11]: inactive | Activity [6]: inactive

CC(C)CC[C@H](O)[C@@H](C)[C@H]1CC[C@H]2[C@@H]3CC=C4C[C@@H](O)CC[C@]4(C)[C@H]3CC[C@]12C
Activity [8]: inactive | Activity [10]: inactive | Activity [12]: Active | Activity [13]: Active | Activity [14]: Active | Activity [15]: Active

CCCCCCN(CCCCCC)S(=O)(=O)c1ccc(COC[C@H](C)[C@@H](O)CCC(C)C)cc1
Activity [16]: inactive | Activity [3]: Active | Activity [8]: inactive | Activity [9]: inactive | Activity [5]: inactive | Activity [10]: inactive | Activity [11]: inactive | Activity [6]: inactive

COc1ccc2cc(COC[C@H](C)[C@@H](O)CCC(C)C)ccc2c1
Activity [17]: Active | Activity [2]: Dose-dependent effect | Activity [18]: Active | Activity [3]: Active | Activity [9]: Active | Activity [5]: Active | Activity [11]: Active | Activity [6]: Active

— ChEMBL document CHEMBL3112443, “Development of new LXR modulators that regulate LXR target genes and reduce lipogenesis in human cell models” (Eur J Med Chem, 2014)
